Data published in ChEMBL document CHEMBL3992505, “Optimization of substituted imidazobenzodiazepines as novel asthma treatments” (Eur J Med Chem, 2017).

Tests used:
[1] = Half life in human liver microsomes at 10 uM by LC-MS/MS analysis; assay type: ADME, microsome
[2] = (§1) Half life in mouse liver microsomes at 10 uM by LC-MS/MS analysis; assay type: ADME, microsome; conditions: liver microsomes
Liver [3] = test: Metabolic stability in human liver microsomes assessed as compound remaining at 10 uM after 1 hr by LC-MS/MS analysis; assay type: ADME, microsome
Procedure, shortened: (§2)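 Compound stability was measured in human or mouse liver microsomes as percent remaining after 1 h. Data came from two independent experiments, each run in triplicate.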

[4] = Cytotoxicity in human BEAS2B cells after 48 hrs by Cell-titer Glo reagent based assay; design: species or system BEAS-2B; conditions: read-out: LD50
Procedure, shortened: (§3)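 Cells (HEK293, HepG2 or BEAS2B) exposed to compounds at a range of concentrations for 48 h; viability read by Cell-Titer Glo luminescence. Normalized to DMSO (negative) and 3-dibutylamino-1-(4-hexyl-phenyl)-propan-1-one at 150 μM final in DMSO (positive).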

Liver [5] = test: Metabolic stability in mouse liver microsomes assessed as compound remaining at 10 uM after 1 hr by LC-MS/MS analysis; assay type: ADME, microsome; procedure, shortened: as §2
[6] = Cytotoxicity in human HepG2 cells after 48 hrs by Cell-titer Glo reagent based assay; conditions: read-out: LD50; procedure, shortened: as §3
[7] = Cytotoxicity in HEK293 cells after 48 hrs by Cell-titer Glo reagent based assay; conditions: human, read-out: LD50; procedure, shortened: as §3
Mus musculus [8] = test: Neurotoxicity in Swiss Webster mouse assessed as induction of senorimotor impairment at 40 mg/kg, ip administered 10 mins prior to testing and measured for 3 mins at 10 to 60 mins after drug administration by rotarod method; assay type: toxicity, organism-based; conditions: in vivo
Procedure, shortened: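 Swiss Webster mice, pre-trained at 15 rpm until they held on for 3 min at three consecutive sessions, were given a single i.p. dose of 40 mg/kg in 10% DMSO/40% propylene glycol/50% PBS. Rotarod at 15 rpm for 3 min at 10, 30 and 60 min after dosing. Falls before 3 min scored as fail, with time of fall recorded. N = 10, mean ± SEM. Vehicle and diazepam 5 mg/kg i.p. controls. Mice rested 2–3 days between doses.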

[9] = Solubility of the compound in PBS/1% DMSO at 10 uM; assay type: physicochemical; conditions: buffer
Procedure, shortened: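 Solubility was judged at 10 μM in PBS containing 1% DMSO.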

Liver [10] = test: as §1; assay type: ADME, microsome; conditions: microsomes, 10 µM
[11] = Solubility of the compound in 50% PBS/40% propylene glycol/10% DMSO at 10 uM; assay type: physicochemical; conditions: buffer
Mus musculus [12] = test: Neurotoxicity in Swiss Webster mouse assessed as induction of senorimotor impairment at 15 mg/kg administered 10 mins prior to testing and measured for 3 mins at 10 to 60 mins after drug administration by rotarod method; assay type: toxicity, organism-based; conditions: in vivo

SMILES	half-life at 10 µM [1] [h]	half-life at 10 µM [2] [h]	Stability (Liver [3]) [%]	CC50 at 48 h [4] [µM]	Stability (Liver [5]) [%]	CC50 at 48 h [6] [µM]	CC50 at 48 h [7] [µM]	Activity (Mus musculus [8])	solubility [9]	t1/2 (Liver [10]) [h]	solubility [11]	Activity (Mus musculus [12])
CC(C)(C)OC(=O)c1ncn2c1[C@@H]1CCCN1C(=O)c1cc(O)ccc1-2	9.65	0.96	90.6	> 400	46.6	> 400	> 400	–	–	–	–	–
CNC(=O)c1ncn2c1[C@@H]1CCCN1C(=O)c1cc(OC)ccc1-2	16.3	1.08	93.8	> 400	54.3	> 400	> 100	Toxic	–	–	–	–
[2H]C([2H])([2H])Oc1ccc2c(c1)C(=O)N1CCC[C@H]1c1c(C(=O)SC(C)(C)C)ncn1-2	–	–	–	> 100	–	> 100	16.8	–	Insoluble	–	–	–
CCNC(=O)c1ncn2c1[C@@H]1CCCN1C(=O)c1cc(OC)ccc1-2	12.2	–	90.7	> 400	50.1	> 400	> 400	–	–	4.72	–	–
CCOC(=O)c1ncn2c1[C@@H]1CCCN1C(=O)c1cc(OC)ccc1-2	–	5.3	99.1	> 400	85.4	> 400	> 400	–	–	–	–	–
[2H]C([2H])([2H])Oc1ccc2c(c1)C(=O)N1CCC[C@H]1c1c(C(=O)OC(C)(C)C)ncn1-2	16.9	0.428	91.9	> 200	17.6	> 400	> 100	–	–	–	–	–
COc1ccc2c(c1)C(=O)N1CCC[C@H]1c1c(C(=O)NC3CC3)ncn1-2	13.1	–	79.9	> 400	91.3	> 400	> 200	–	–	0.222	–	–
COc1ccc2c(c1)C(=O)N1CCC[C@H]1c1c(C(=O)NC(C)(C)C)ncn1-2	3.23	–	92.8	> 400	4.2	> 400	> 200	–	–	10.4	–	–
[2H]C([2H])([2H])Oc1ccc2c(c1)C(=O)N1CCC[C@H]1c1c(C(=O)NCC)ncn1-2	21.3	4.55	93.5	> 400	94.8	> 400	> 400	Non-Toxic	–	–	–	–
CCOC(=O)c1ncn2c1[C@@H]1CCCN1C(=O)c1cc(O)ccc1-2	11	9	91.7	> 400	91.1	> 400	> 400	Non-Toxic	–	–	–	–
COC(=O)c1ncn2c1[C@@H]1CCCN1C(=O)c1cc(OC)ccc1-2	11.1	2.15	89.7	> 400	70.3	> 400	> 400	–	–	–	–	–
COc1ccc2c(c1)C(=O)N1CCC[C@H]1c1c(C(=O)OCC(C)C)ncn1-2	2.82	0.325	77.8	> 200	13.4	> 200	> 100	–	–	–	Insoluble	–
[2H]C([2H])([2H])Oc1ccc2c(c1)C(=O)N1CCC[C@H]1c1c(C(=O)NC3CC3)ncn1-2	30	–	88.1	> 400	94.1	> 400	> 200	–	–	0.295	–	–
[2H]C([2H])([2H])Oc1ccc2c(c1)C(=O)N1CCC[C@H]1c1c(C(=O)NC(C)(C)C)ncn1-2	7.15	–	95.6	> 400	9.4	> 400	> 200	Toxic	–	21.5	–	–
[2H]C([2H])([2H])Oc1ccc2c(c1)C(=O)N1CCC[C@H]1c1c(C(=O)NC)ncn1-2	23.9	1.29	94.9	> 400	56.8	> 400	> 100	–	–	–	–	–
CCSC(=O)c1ncn2c1[C@@H]1CCCN1C(=O)c1cc(OC)ccc1-2	–	–	–	> 100	–	> 100	> 100	–	Insoluble	–	Insoluble	–
[2H]C([2H])([2H])Oc1ccc2c(c1)C(=O)N1CCC[C@H]1c1c(C(=O)OC)ncn1-2	16.3	4.75	92.9	> 400	85.9	> 400	> 400	Toxic	–	–	–	–
COc1ccc2c(c1)C(=O)N1CCC[C@H]1c1c(C(=O)OC(C)(C)C)ncn1-2	11.9	0.402	92.1	> 200	16.2	> 400	> 100	–	–	–	–	Toxic
[2H]C([2H])([2H])Oc1ccc2c(c1)C(=O)N1CCC[C@H]1c1c(C(=O)N(C)C)ncn1-2	13.3	24.7	96.3	> 400	83.1	> 400	> 400	Non-Toxic	–	–	–	–
[2H]C([2H])([2H])Oc1ccc2c(c1)C(=O)N1CCC[C@H]1c1c(C(=O)OC(C(F)(F)F)C(F)(F)F)ncn1-2	3.4	1.82	77.1	> 400	62.5	> 400	> 200	–	–	–	Insoluble	–
[2H]C([2H])([2H])Oc1ccc2c(c1)C(=O)N1CCC[C@H]1c1c(C(=O)SCC)ncn1-2	–	–	–	> 100	–	> 100	> 100	–	Insoluble	–	Insoluble	–
COc1ccc2c(c1)C(=O)N1CCC[C@H]1c1c(C(=O)OC(C(F)(F)F)C(F)(F)F)ncn1-2	–	–	–	> 400	–	> 400	> 200	–	Insoluble	–	Insoluble	–
[2H]C([2H])([2H])Oc1ccc2c(c1)C(=O)N1CCC[C@H]1c1c(C(=O)O)ncn1-2	5.6	4.71	84.6	> 400	84.6	> 400	> 400	Non-Toxic	–	–	–	–
COc1ccc2c(c1)C(=O)N1CCC[C@H]1c1c(C(=O)SC(C)(C)C)ncn1-2	–	–	–	> 100	–	> 100	18.8	–	Insoluble	–	Insoluble	–
[2H]C([2H])([2H])Oc1ccc2c(c1)C(=O)N1CCC[C@H]1c1c(C(=O)OCC)ncn1-2	14	5.85	92.8	> 400	85.5	> 400	> 400	–	–	–	–	–
COc1ccc2c(c1)C(=O)N1CCC[C@H]1c1c(C(=O)O)ncn1-2	1.33	1.22	56.1	> 400	52.9	> 400	> 400	–	–	–	–	–
[2H]C([2H])([2H])Oc1ccc2c(c1)C(=O)N1CCC[C@H]1c1c(C(=O)OCC(C)C)ncn1-2	3.35	0.448	78.7	> 200	22.4	> 200	> 100	Toxic	–	–	–	–
